Test results reported in article PMC3974318 (Memórias do Instituto Oswaldo Cruz, 2013).
“Also recorded” adds a separate entry of the source.

Experiments:
[1] = test system: axenic amastigotes of Leishmania amazonensis; experiment: Cell viability by propidium iodide staining, flow cytometry; type: cell-based
[2] = test system: axenic amastigote forms of L. amazonensis; experiment: Mitochondrial membrane potential by rhodamine 123, flow cytometry; type: cell-based, Leishmania amazonensis; settings: 3 h, 32 °C, untreated cells 93.7%
[3] = test system: T. cruzi epimastigotes; settings: extracellular replicative form; ref Izumi et al. (2012); cited from earlier work
[4] = test system: intracellular trypanosomes; settings: ref Izumi et al. 2012; cited from earlier work
[5] = test system: Erythrocytes; experiment: Cytotoxic activity: haemolysis of erythrocytes; type: cell-based, Human; settings: for toxicity to mammalian erythrocytes (lysis), in words: 3 h, 37 °C
Summary of the method: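 Blood from healthy human donors was defibrinated and washed in glycosylated saline. A 3% erythrocyte suspension in glycosylated saline was incubated with a range of test compound concentrations for 3 h at 37 °C. Supernatant absorbance at 550 nm was compared with 1% Triton X-100-treated wells to give percent haemolysis.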

[6] = test system: promastigote forms of Leishmania amazonensis; experiment: Ultrastructural analysis by SEM and TEM; type: cell-based; settings: 2.5 µg/mL, 72 h
[7] = 100 µg/mL, 3 h, 32 °C, negative control 11.4%

SMILES	PI-positive events, upper left quadrant gated percentage [1, 7] [%]	Rh123 upper right gated population percentage ([2]; 100 µg/mL) [%]	toxicity to mammalian erythrocytes (lysis), in words [5]	further results
C=C1CC[C@@H]2[C@](C)(CCC[C@]2(C)C(=O)O)[C@H]1CC/C(C)=C/C(=O)O [Agathic acid, labd-8(20)-13-dien-15,19-dioic acid]	63.4	27.5	–	–
C[C@@H]1[C@H](O)[C@@H](C)/C=C/C=C/C=C/C=C/C=C/C=C/C=C/[C@H](O[C@@H]2O[C@H](C)[C@@H](O)[C@H](N)[C@@H]2O)C[C@@H]2O[C@](O)(C[C@@H](O)C[C@@H](O)[C@H](O)CC[C@@H](O)C[C@@H](O)CC(=O)O[C@H]1C)C[C@H](O)[C@H]2C(=O)O [Amphotericin B, reference compound]	–	–	–	PI-positive events, upper left quadrant gated percentage ([1]; positive control, concentration not given): 75.9%
N#CC(C#N)=NNc1cccc(Cl)c1 [CCCP, carbonyl cyanide m-chlorophenylhydrazone, reference compound]	–	–	–	Rh123 upper right gated population percentage ([2]; 200 µM): 53.1%
C=C1CC[C@H]2C(C)(C)[C@@H](O)CC[C@]2(C)[C@H]1CC/C(C)=C/C(=O)O [Hydroxycopalic acid, 3β-hydroxylabda-8(20),13-dien-15-oic acid]	–	–	more toxic	ultrastructural changes in epimastigotes [3]: organelle disorganisation and membranous vacuole formation; inhibition of 50% against intracellular trypanosomes [4]: 0.6 µg/mL; ultrastructural changes (TEM) [6]: swollen mitochondria with the appearance of concentric membrane structures inside the organelle
C=C1C[C@@]23CC[C@H]4[C@@](C)(CCC[C@@]4(C)C(=O)O)[C@@H]2CC[C@@H]1C3 [Kaurenoic acid, kaur-16-ene-18-oic acid]	60.8	24.4	more toxic	selectivity index (SI) ([5]; figures fit CC50/IC50 promastigote): 5
C=C1CC[C@@H]2C(C)(C)CCC[C@@]2(C)[C@@H]1CC/C(C)=C/C(=O)OC [Methyl copalate, methyl labd-8(20),13-dien-15-oate]	–	–	–	inhibition of 50% against intracellular trypanosomes [4]: 0.8 µg/mL
C=C1CC[C@@H]2[C@](C)(CCC[C@@]2(C)C(=O)O)[C@H]1CC[C@H](C)CC(=O)O [Pinifolic acid, labd-8(20)-ene-15,18-dioic acid]	68.4	32.4	did not cause lysis except at the maximum concentration tested	toxicity to mammalian erythrocytes (lysis), in words ([5]; listed as pinifolic acid): no toxicity was observed, except at the maximum concentration tested
C=C1CC[C@@H]2[C@](C)(CCC[C@@]2(C)C(=O)O)[C@H]1CCc1ccoc1 [Polyaltic acid, 15,16-epoxylabda-8(20),13(16),14-trien-19-oic acid]	–	–	did not cause lysis except at the maximum concentration tested; also recorded: no toxicity was observed, except at the maximum concentration tested	–
